Screens from PubChem.
In the library only some 2.7% were active in any assay of this set; here they are far more common.
14-3-3 Bad PPI: disrupts binding of bovine 14-3-3 zeta to phospho-Bad peptide. P63103. TR-FRET 14-3-3zeta/Dy647-pBad peptide displacement, 1 h. inhibition, % at 21.7 µM. 220,000 compounds, 0.71% hits. AID 781;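 active = inhibition above about 70%, limit read from the data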;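 also: 0% = full 14-3-3 plus peptide FRET controls and 100% = background without 14-3-3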
Target sequence (P63103 whole entry, looked up): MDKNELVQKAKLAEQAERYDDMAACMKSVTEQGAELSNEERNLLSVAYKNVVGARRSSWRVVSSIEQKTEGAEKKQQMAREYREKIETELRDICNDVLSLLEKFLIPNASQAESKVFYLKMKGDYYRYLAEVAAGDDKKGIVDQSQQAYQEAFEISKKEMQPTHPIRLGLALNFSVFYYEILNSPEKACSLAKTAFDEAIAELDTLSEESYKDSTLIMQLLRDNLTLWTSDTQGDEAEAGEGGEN
MDM2 E3 inh: inhibitors of human Mdm2 E3 ubiquitin ligase; Q00987; cell-based MDM2 ubiquitination luciferase reporter, 2 h; 0 = plate control, 100 = twice control, blank-subtracted; signal enhancement, % at 5 µM; 210,000 compounds, 0.11% hits; AID 1230;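 active = signal enhancement of 30% or more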;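 also: luminescence tracks abundance of the self-degrading MDM2-luciferase fusion protein; higher signal means inhibition of MDM2 E3 ligase activity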
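Assay system: stable mammalian line carrying autodegrading MDM2–luciferase fusion reporter; amount: 2000 cells seeded into each well; buffer or medium: DMEM; benchmarks: plate control and blank wells; signal: luciferase luminescence; timing: 2 h compound exposure at 37 °C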
Hck-Nef inh: inhibitors of human Hck kinase activated by Nef; P08631; Recombinant Hck-YEEI plus Nef, Z-Lyte FRET kinase assay; inhibition, % at 20 µM; 220,000 compounds, 0.68% hits;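 active = Hck-Nef kinase inhibition above about 50%, limit read from the data; inactive = inhibition below that limit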;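 also: 0% = DMSO with Hck plus Nef and 100% = Hck alone without Nef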
TbHK1 inh: T. brucei hexokinase 1 inhibition. recombinant TbHK1, G6PDH-coupled NADH A340. inhibition, % at 10 µM. 220,000 compounds, 0.11% hits. AID 1430;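 active = inhibition of 50% or more in the single-dose primary screen; inactive = inhibition below 50%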
Wee1 stabilizer: human Wee1 degradation inhibition, primary screen | P30291 | HeLa Luc-Wee1K328M stability, luciferase luminescence; 100% = proteasome inhibitor MG132 effect | reporter increase, % at 5 µM | 220,000 compounds, 1.2% hits;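 active = activation above the mean of all tested compounds plus 3 SD, set per screening run, cut at about 8.8% in these data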;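 also: cells exposed to compound for 20 h before luminescence read; 0% = DMSO alone and 100% = MG132 at 30 µM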
* hit, by the source's call; [ ] = dose if it differs, or a comment.

How did C#CCOCCOCCOCCNc1nc(N2CCN(C(=O)C([C@@H](C)CC)n3cc(C(N)Cc4ccc(O)cc4)nn3)CC2)nc(N2CCN(C(=O)[C@H](CCC(=O)O)n3cc(C(N)CC(C)C)nn3)CC2)n1 (stereo not given in full) do in these assays?
14-3-3 Bad PPI: 0; Hck-Nef inh: 0; TbHK1 inh: -9; Wee1 stabilizer: 5

What do the screens show for `COCCN1C=C(C(=O)OC)C(c2ccccc2Cl)C(C(=O)OC)=C1`?
14-3-3 Bad PPI: -8; MDM2 E3 inh: -9; Hck-Nef inh: 153*; TbHK1 inh: -1; Wee1 stabilizer: 5

How did COc1ccc(C(=O)Oc2ccc(=O)n(-c3ccccc3)n2)cc1 do in these assays?
14-3-3 Bad PPI: 72*; MDM2 E3 inh: -11; Hck-Nef inh: -3; TbHK1 inh: -3; Wee1 stabilizer: 1

What do the screens show for `COc1ccc(/C=C2\SC(=N)N(c3nccs3)C2=O)cc1OC`?
14-3-3 Bad PPI: 9; MDM2 E3 inh: -6; Hck-Nef inh: 3; TbHK1 inh: 0; Wee1 stabilizer: -3

What do the screens show for `Cc1ccccc1OCCNC(=O)c1ccc2ccccc2n1`?
14-3-3 Bad PPI: 6; MDM2 E3 inh: 4; Hck-Nef inh: -2; TbHK1 inh: -6; Wee1 stabilizer: 9.6*

What do the screens show for `COc1ccccc1NC(=O)c1cc(S(=O)(=O)NCc2ccccc2)ccc1F`?
14-3-3 Bad PPI: -18; MDM2 E3 inh: 7; Hck-Nef inh: 22; TbHK1 inh: -3; Wee1 stabilizer: 9.2*

What do the screens show for `O=C(Nc1nnc(COc2ccc(Cl)cc2)s1)c1ccco1`?
14-3-3 Bad PPI: 17; MDM2 E3 inh: -9; Hck-Nef inh: 19; TbHK1 inh: 0; Wee1 stabilizer: 9.8*

Results for CCN(CCCNC(=O)c1ccc(N2CCCC2=O)cc1)c1cccc(C)c1 ?
14-3-3 Bad PPI: 80*; MDM2 E3 inh: -6; Hck-Nef inh: 0; TbHK1 inh: -2; Wee1 stabilizer: -2

What do the screens show for `NC(=O)c1c(NC(=O)Cn2nc(C(=O)O)c3ccccc3c2=O)sc2c1CCCC2`?
14-3-3 Bad PPI: 66; MDM2 E3 inh: 5; Hck-Nef inh: 7; TbHK1 inh: -5; Wee1 stabilizer: -2

What do the screens show for `Cc1cc(Cl)ccc1OCCCC(=O)Nc1cccnc1`?
14-3-3 Bad PPI: 75*; MDM2 E3 inh: -13; Hck-Nef inh: -1; TbHK1 inh: -2; Wee1 stabilizer: 0

How did O=C(c1ccccc1)C(Nc1ccccn1)c1ccccc1 (stereo not given) do in these assays?
14-3-3 Bad PPI: -17; MDM2 E3 inh: 0; Hck-Nef inh: 17; TbHK1 inh: -1; Wee1 stabilizer: -2

What do the screens show for `C[C@@H]1CN(c2c(F)c(N)c3c(=O)c(C(=O)O)cn(C4CC4)c3c2F)C[C@H](C)N1`?
14-3-3 Bad PPI: -1; Wee1 stabilizer: -3

Results for Cc1cccc(NC(=O)CN2C(=O)S/C(=C\c3cccn3-c3cccc(C(=O)O)c3)C2=O)c1 ?
14-3-3 Bad PPI: -4; MDM2 E3 inh: -6; Hck-Nef inh: 72*; TbHK1 inh: 5; Wee1 stabilizer: -3

Results for O=C(CCC(=O)N(CC(=O)NC1CCCCC1)Cc1cccs1)Nc1ccccn1 ?
14-3-3 Bad PPI: -18; MDM2 E3 inh: 13; Hck-Nef inh: 18; TbHK1 inh: 1; Wee1 stabilizer: 7

What do the screens show for `Cc1ccc(C(=O)NC(=S)Nc2ccc(S(=O)(=O)N3CCN(C)CC3)cc2)cc1`?
14-3-3 Bad PPI: -3; MDM2 E3 inh: -14; Hck-Nef inh: 1; TbHK1 inh: -12; Wee1 stabilizer: 2

What do the screens show for `COC(=O)C1c2ccccc2-c2ccccc21`?
14-3-3 Bad PPI: 78*; MDM2 E3 inh: 21; Hck-Nef inh: 22; TbHK1 inh: 5; Wee1 stabilizer: 3

Results for CC(=O)OCC1=C(C(=O)O)N2C(=O)C(NC(=O)c3ccc(F)cc3)C2SC1 (stereo not given) ?
14-3-3 Bad PPI: -7; MDM2 E3 inh: 6; Hck-Nef inh: 18; TbHK1 inh: 4; Wee1 stabilizer: -2

What do the screens show for `COc1ccccc1N1CCN(CC(=O)c2ccc3ccn(C(C)=O)c3c2)CC1`?
14-3-3 Bad PPI: -1; MDM2 E3 inh: -10; Hck-Nef inh: 1; TbHK1 inh: -11; Wee1 stabilizer: -3

What do the screens show for `O=C(COc1ncnc2sccc12)NC1CCS(=O)(=O)C1` (stereo not given)?
14-3-3 Bad PPI: -7; MDM2 E3 inh: 6; Hck-Nef inh: 0; TbHK1 inh: 1; Wee1 stabilizer: 0

Results for Clc1ccc(-c2cn3c(n2)CCC3)cc1 ?
14-3-3 Bad PPI: -13; MDM2 E3 inh: -2; Hck-Nef inh: 0; TbHK1 inh: -10; Wee1 stabilizer: 9.4*

Results for CCN(CC)S(=O)(=O)c1ccc2nc(NC(=O)c3cccs3)sc2c1 ?
14-3-3 Bad PPI: -10; MDM2 E3 inh: 1; Hck-Nef inh: 5; TbHK1 inh: -1; Wee1 stabilizer: 0

What do the screens show for `O=C(CSc1nnc(COc2ccc3c(c2)CCCC3)o1)Nc1ccc(F)cc1`?
14-3-3 Bad PPI: 87*; MDM2 E3 inh: -17; Hck-Nef inh: 2; TbHK1 inh: 5; Wee1 stabilizer: 2

Results for CCOc1ccc2c(c1)S/C(=C\c1cccs1)C(=O)N2 ?
14-3-3 Bad PPI: -2; Hck-Nef inh: 7; TbHK1 inh: -1; Wee1 stabilizer: 9.0*

What do the screens show for `Cc1cccc(NC(=O)c2cc3c(s2)-c2c(C)cccc2OC3)n1`?
14-3-3 Bad PPI: 67; MDM2 E3 inh: -10; Hck-Nef inh: 87*; TbHK1 inh: -27; Wee1 stabilizer: -3

What do the screens show for `CCCCCCc1cc2cc(C(=O)Nc3cccc(OC)c3)c(=O)oc2cc1O`?
14-3-3 Bad PPI: 6; MDM2 E3 inh: -28; Hck-Nef inh: 53*; TbHK1 inh: -4; Wee1 stabilizer: 1

Results for O=C(Nc1nnc(C(F)(F)F)s1)c1ccc(N2C(=O)C3C4C=CC(C4)C3C2=O)cc1 (stereo not given) ?
14-3-3 Bad PPI: -7; MDM2 E3 inh: -23; Hck-Nef inh: 2; TbHK1 inh: -12; Wee1 stabilizer: 2

What do the screens show for `Cc1ccc(NC(=O)CSc2nnc(Cc3ccccc3)o2)cc1`?
14-3-3 Bad PPI: -3; MDM2 E3 inh: -9; Hck-Nef inh: 2; TbHK1 inh: 2; Wee1 stabilizer: 11*

How did O=C(O)C12CC3CC(C1)CC(n1ncc(NCc4ccco4)c(Cl)c1=O)(C3)C2 do in these assays?
14-3-3 Bad PPI: 4; MDM2 E3 inh: -14; Hck-Nef inh: 0; TbHK1 inh: -10; Wee1 stabilizer: 10*

Results for CN(Cc1nc(-c2cnccn2)no1)Cc1n[nH]c2c1CCCC2 ?
14-3-3 Bad PPI: 10; MDM2 E3 inh: -3; Hck-Nef inh: 12; TbHK1 inh: 5; Wee1 stabilizer: -2

What do the screens show for `O=[N+]([O-])c1ccc(O)c(C2=NNC(c3ccccc3F)C2)c1` (stereo not given)?
14-3-3 Bad PPI: -9; MDM2 E3 inh: -28; Hck-Nef inh: 24; TbHK1 inh: -17; Wee1 stabilizer: 9.6*

How did CCOC(=O)C1(Cc2ccc(OC)cc2)CCN(C(=O)CCn2ccc(C)n2)CC1 do in these assays?
14-3-3 Bad PPI: -3; MDM2 E3 inh: -7; Hck-Nef inh: 15; TbHK1 inh: -3; Wee1 stabilizer: 8.8*
